# Compound activity (PubChem BioAssay)
# CHO parental Ca = counter-screen for OX1R antagonists: effect in parental CHO cells | 330,000 compounds, 0.63% hits | inhibition, % at 5.6 µM | parental CHO-K1, ATP-induced calcium, Fluo-8 fluorescence | AID 463079;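 active = inhibition above that plate's mean sample inhibition plus 3 SD, cut at about 26% in these data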;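 also: 0% = ATP-challenged DMSO wells and 100% = DMSO wells without ATP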
#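 Assay system: parental CHO cells; Read-out basis: percent inhibition of ATP-evoked calcium rise, normalized to controls; Benchmarks: ATP and no-ATP DMSO wells; Compound dosing: single nominal dose of 5.6 µM per compound; Signal: Fluo-8 calcium dye fluorescence; Also added: ATP as calcium-mobilizing challenge; Repeats: singlicate.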
# OX1R antag-1 = blocks the human orexin 1 receptor | O43613 | CHO/OX1R cells, Fluo-8 calcium fluorescence, orexin A | inhibition, % at 5 µM | 330,000 compounds, 0.43% hits | AID 434989;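 active = inhibition above its plate's threshold, mean inhibition of all tested compounds on the plate plus 3 SD, cut at about 37% in these data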;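 also: 0% = orexin A challenge wells and 100% = SB-334867-A antagonist wells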
# GalR3 antag = blocks the human galanin receptor 3. O60755. HEK293 GalR3-CNG cAMP membrane potential fluorescence; galR3 body fused to GalR1 C-terminus. inhibition, % at 3 µM. 360,000 compounds, 0.44% hits;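 active = inhibition above the screen-wide average plus 3 SD, cut at about 13% in these data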;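 also: forskolin and galanin both at EC90 stimulate the cells; cAMP rise reported by CNG channel membrane potential dye signal; 0% = forskolin plus galanin with DMSO and 100% = forskolin alone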
# Target sequence (O60755 1-299 limits assumed): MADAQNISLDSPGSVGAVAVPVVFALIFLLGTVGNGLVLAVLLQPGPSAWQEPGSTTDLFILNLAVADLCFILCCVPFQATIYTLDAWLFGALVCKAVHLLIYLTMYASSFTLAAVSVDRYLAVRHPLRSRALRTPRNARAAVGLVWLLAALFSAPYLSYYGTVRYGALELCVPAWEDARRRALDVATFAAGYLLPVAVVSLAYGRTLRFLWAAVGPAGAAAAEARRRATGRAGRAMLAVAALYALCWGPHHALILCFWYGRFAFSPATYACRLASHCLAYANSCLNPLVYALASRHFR
# OX1R antag-2 = OX1R (human) antagonism; OX1R-expressing cells, FRET antagonist read-out; inhibition, % at 6.6 µM; 330,000 compounds, 1.8% hits; in the data active = inhibition mostly above about 38%, no sharp cut-off; inactive = mostly below about 40%;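 also: 0% = agonist challenge alone and 100% = reference antagonist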
# GPR7 antagonist = blocks human GPR7 receptor signaling; AID 1861; inhibition, % at 4.4 µM; GPR7-expressing cells, fluorescence antagonist assay; 290,000 compounds, 1.1% hits; P48145; in the data active = inhibition above about 16%, passing the limit was not always enough;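 also: cells stimulated with the agonist NPW; 0% = agonist with vehicle and 100% = vehicle without agonist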
# Target sequence (P48145 whole entry, looked up): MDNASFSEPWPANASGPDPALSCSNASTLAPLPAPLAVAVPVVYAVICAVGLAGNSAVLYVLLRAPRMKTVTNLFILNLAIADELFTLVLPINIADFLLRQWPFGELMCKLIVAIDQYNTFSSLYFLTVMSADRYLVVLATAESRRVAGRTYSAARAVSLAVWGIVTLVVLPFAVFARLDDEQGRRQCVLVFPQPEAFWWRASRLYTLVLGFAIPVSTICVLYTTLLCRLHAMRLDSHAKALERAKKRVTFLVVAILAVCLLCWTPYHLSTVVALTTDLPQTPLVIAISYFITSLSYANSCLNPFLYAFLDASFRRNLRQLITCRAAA
# Numbers without * were called inactive; · = no result shown. An excerpt weighted towards active compounds, which were near 3.1% of everything screened.
SMILES,CHO parental Ca,OX1R antag-1,GalR3 antag,OX1R antag-2,GPR7 antagonist
O=C(COC(=O)c1cccc(-n2cnnn2)c1)c1ccc(Br)cc1,-9,-16,-2,11,·
NC(=O)c1cccc(-c2csc(C(O)c3ccccc3)n2)c1 (stereo not given),·,·,-2,·,·
CCOc1ccc(-c2csc(NNC3=NCCCCC3)n2)cc1,-27,-38,-5,6,7
COc1cccc(OC)c1OC(=O)/C=C/c1ccc(C)o1,-9,-20,1,10,-6
CCCC(=O)N1CCC1(C)C(=O)Nc1cc(OC)c(OC)c(OC)c1 (stereo not given),·,·,-4,·,·
Cc1cccc(Nc2ncnc(N)c2[N+](=O)[O-])n1,0,-12,-6,56*,-4
Cc1ccc(CNC(=O)c2cc3c(=O)n4ccccc4nc3n(CC3CCCO3)c2=N)cc1 (stereo not given),-18,-49,·,66*,1
CN(C1=C(NC(=O)c2ccccc2)C(=O)c2ccccc2C1=O)C1CCS(=O)(=O)C1 (stereo not given),-10,-19,-6,85*,-4
CC[C@]12c3[nH]c4cc(-c5ccco5)ccc4c3CCN1C(=O)[C@@H](CC(=O)NCCC1=CCCCC1)C[C@@H]2C(=O)N1CCN(C(=O)c2ccco2)CC1,-21,45,·,43*,·
CCCSc1nnc(-c2cccc(S(=O)(=O)N(C)C)c2)n1-c1cc(OC)ccc1OC,-19,-53,-8,8,20*
O=C1C(Nc2ccc(O)cc2)=C/C(=N/S(=O)(=O)c2cccs2)c2ccccc21,·,·,-9,·,-23
O=C(O)c1oc2ccccc2c1CSc1ccc(Cl)cc1,1,-11,-7,63*,-3
CC[C@@H](Nc1ncnc2c1oc1ccccc12)C(=O)O,99*,-3,-6,8,-11
CCN(CC)S(=O)(=O)c1ccc(NCc2ccccn2)nc1,-1,1,6,0,8
COc1ccccc1Nc1ncccc1C(=O)NCc1ccccc1,-12,-1,-1,75*,-10
O=C1NC[C@H](CCCCN2C[C@H](Cc3ccccc3)N(CC3CCCCC3)C(=O)C2=O)N(CC2CCCCC2)C1=O,·,·,-5,·,·
Cc1cc(NC(=O)c2ccc([N+](=O)[O-])cc2)n(C)n1,-20,-10,-5,35,-8
CCC(NC(=O)c1ccccc1NC(=O)C(C)(C)C)C(=O)N1CC(C)OC(C)C1 (stereo not given),-22,-6,3,10,·
O=C(COC(=O)c1cccc(C(F)(F)F)c1)NCc1ccccc1,49*,10,-5,32,-5
COc1ccc(CCNCc2csc3nc4ccccc4n23)cc1OC,27,29,-6,53*,6
COc1ccc(-c2noc(C3CCCN(S(=O)(=O)c4cccc(Cl)c4C)C3)n2)cc1OC (stereo not given),-30,4,-3,45*,6
CCOc1cc(N2CCOCC2)c(OCC)cc1NC(=O)c1cc(-c2ccco2)nc2ccccc12,8,-1,-10,37*,-2
COc1ccc(C2CC(=O)C(c3ccccc3C)=CN2Cc2ccccc2)cc1 (stereo not given),·,·,-2,·,·
CCC(C)Sc1cccc(-c2nc3ccc(C)cn3c2NCc2ccccc2)c1 (stereo not given),49*,61*,-7,44,·
COc1ccc(OC)c(N(CC(=O)N2CCC(C)CC2)S(=O)(=O)c2ccc(OC)c(OC)c2)c1,-16,-32,-4,22,-10
SMILES,CHO parental Ca,OX1R antag-1,GalR3 antag,OX1R antag-2,GPR7 antagonist
CCOC(=O)c1c(/N=C/c2cc([N+](=O)[O-])ccc2O)sc(C)c1C,-8,-10,-2,25,23*
CN(c1ccccc1)S(=O)(=O)c1cccc(NC(=O)CN2CCCc3ccccc32)c1,33*,12,-2,24,-2
CCCCCCCCN1C(=O)[C@@H](CC(=O)N2CCC(c3ccccc3)CC2)C[C@@]2(C(=O)OC)C1=C[C@H](C1CCCC1)O[C@@H]2C,·,·,-5,·,·
CN(C)CCN(C(=O)c1ccc2ccccc2c1)c1nc2ccc(Br)cc2s1,-12,-12,-11,1,7
CCOC(=O)Cc1c[nH]c2ccc([N+](=O)[O-])cc12,·,·,-6,·,·
CCc1ccc2c(c1)C(=O)C[C@]1(CCC[C@H](C)C1)O2,-8,-14,2,16,·
Cn1c(=O)c2c(ncn2CC(COCc2ccc(Cl)cc2)OCc2ccc(Cl)cc2)n(C)c1=O (stereo not given),-13,-36,-4,18,0
CCc1nnc(N/N=C/c2cc(Br)c(O)cc2O)n1N,-2,-16,-10,72*,-10
CC(O)C(NS(=O)(=O)c1ccc(Cl)cc1)C(=O)OCC(=O)Nc1cccnc1Cl (stereo not given),-14,-13,2,2,25*
O=[N+]([O-])c1cc(Cl)cc(C2=NCCN2)c1,-5,-7,-6,61*,-7
CCn1c(=N)n(CC(O)c2ccccc2)c2ccccc21 (stereo not given),-11,-11,-6,15,-6
CC[n+]1cc(-c2ccccc2)nc(N2CCOCC2)n1,-5,3,-1,51*,-2
Cc1csc(=O)n1CC(=O)OCc1cccc2ccccc12,-23,2,0,46*,8
COCCCNC(=O)c1cc2c(=O)n3cc(C)ccc3nc2nc1NCC1CCCO1 (stereo not given),-13,-16,·,105*,-10
Cc1ccc(Nc2nnc(SCC(=O)NC3CC3)s2)cc1,-12,-6,-1,7,·
COc1cc(/C=C/C(=O)OCC(=O)NC(=O)C2COc3ccccc3O2)ccc1OC(F)F (stereo not given),-21,-19,-1,14,·
CN(N=Cc1ccc(N(C)C)cc1)C(=O)c1ccccc1N,·,·,-7,·,·
CCN(CC)CCn1c2ccccc2c2nc3ccccc3nc21,-11,-2,-11,67*,-5
CC(=O)OCCNc1cc(SCc2ccco2)c2nonc2c1[N+](=O)[O-],-1,-6,·,46,-8
CCCc1cc(=O)oc2c3c(cc(OCC(=O)NCc4ccccn4)c12)OC(C)(C)CC3,-16,-17,16*,13,-6
CCOc1ccc(NS(=O)(=O)c2ccc(C(=O)N3CC(C)OC(C)C3)cc2)cc1 (stereo not given),42*,73*,-7,0,·
COc1ccc(CNCCc2ccc(Cl)cc2)cc1OCc1ccccc1,42*,2,·,8,6
COc1ccc(Cn2c(=N)c(C(=O)NC3CCCCC3)cc3c(=O)n4ccccc4nc32)cc1,-7,-32,-8,22,23
N#C/C(=C\c1c(F)cccc1Cl)c1nn(-c2ccccc2)c(-n2cccc2)c1C#N,-19,-14,-6,36*,-18
O=C(Nc1cccc2ccccc12)/C(=C\c1cccc([N+](=O)[O-])c1)NC(=O)c1cccs1,-8,19,7,56*,-9
Cn1c(C(=O)N2CCC(C(=O)N3CCOCC3)CC2)cc2sccc21,2,-4,·,6,20*
COC(=O)C1=C(C)N(C)C(=NCc2cccc(C(F)(F)F)c2)NC1c1ccc(F)cc1 (stereo not given),·,·,-1,·,·
CC(C)c1ccc(N2C(=O)/C(=C/N(C)C)SC2=S)cc1,18,52*,-8,2,-7
CCOC(=O)CSc1ccc2ccccc2n1,-7,-16,-2,9,-3
CCOC(=O)/C(C#N)=C1/C=CN(C)C(C)=N1,1,-19,-6,14,-3
